# Laboratory results: ChEMBL document CHEMBL4342472, “Investigation of Inactive-State κ Opioid Receptor Homodimerization via Single-Molecule Microscopy Using New Antagonistic Fluorescent Probes” (J Med Chem, 2020)
# The source made the active and inactive calls. The calls are words filed in the database; no cut-off is given here.
# Experiments:
# [1] = target: T1, Kappa-type opioid receptor (Homo sapiens, UniProt P41145); test: Displacement of [3H]-diprenorphine from recombinant human KOR transiently expressed in HEK293 cell membranes measured after 60 mins
# In short: (§1)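 Membranes from HEK293T cells transiently transfected with human DOR, KOR or MOR; [3H]diprenorphine final 0.3 nM (DOR, KOR) or 0.2-0.3 nM (MOR) with varying competitor, 60 min at 37 °C in Tris/MgCl2/EDTA buffer pH 7.4. Nonspecific binding with 10 μM naloxone; IC50 by nonlinear regression converted to Ki via Cheng-Prusoff; selectivity as Ki ratio.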
# [2] = target: Delta-type opioid receptor (Homo sapiens, UniProt P41143); test: Displacement of [3H]-diprenorphine from recombinant human DOR transiently expressed in HEK293 cell membranes measured after 60 mins; in short: as §1
# Mu-type opioid receptor = Mu-type opioid receptor (Homo sapiens, UniProt P35372); test: Displacement of [3H]-diprenorphine from recombinant human MOR transiently expressed in HEK293 cell membranes measured after 60 mins; in short: as §1
# Homo sapiens [3] = species on record: Homo sapiens; test: Selectivity ratio of Ki for displacement of [3H]-diprenorphine from recombinant human DOR transiently expressed in HEK293 cell membranes to Ki for displacement of [3H]-diprenorphine from recombinant human KOR transiently expressed in HEK293 cell membranes; in short: as §1
# Homo sapiens [4] = species on record: Homo sapiens; test: Selectivity ratio of Ki for displacement of [3H]-diprenorphine from recombinant human MOR transiently expressed in HEK293 cell membranes to Ki for displacement of [3H]-diprenorphine from recombinant human KOR transiently expressed in HEK293 cell membranes; in short: as §1
# [5] = target: T1, Kappa-type opioid receptor; test: Binding affinity to recombinant human KOR transiently expressed in CHOK1 cells at 50 nM measured 20 mins post compound washout by TIRF microscopic analysis relative to control; type: cell-based
# In short: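 CHO-K1 cells transiently expressing human KOR, 24 h post-transfection; incubated 20 min at 37 °C with 50 nM fluorescent ligand in complete medium, then washed on-stage with fresh imaging buffer. TIRF images of the same cell taken every minute over 20 min; cell ROI intensity compared with pre-wash image, bleaching control included; triplicate experiments.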
# [6] = target: T1, Kappa-type opioid receptor; test: Inverse agonist activity at recombinant human KOR transiently expressed in HEK293T cells co-expressing G-alphaqi assessed as reduction in dynorphin A-stimulated inositol phosphate accumulation measured after 180 mins by HTRF assay; type: functional, cell-based
# [7] = target: T1, Kappa-type opioid receptor; test: Partial agonist activity at EA-tagged beta-arrestin2 fused KOR (unknown origin) stably expressed in HEK293 cells assessed as induction of beta-arrestin2 recruitment measured after 300 mins by chemiluminescence assay; type: cell-based
# In short: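 PathHunter: HEK-293 cells stably expressing EA-tagged β-arrestin-2, transiently transfected with ProLink-tagged KOR-PK2; plated after 24 h, held a further 24 h at 37 °C. Compounds 1 pM to 10 μM final, 300 min at 37 °C, then detection mix 60 min at room temperature; chemiluminescence normalized to basal and dynorphin A maximum, nonlinear regression.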
# [8] = target: T1, Kappa-type opioid receptor; test: Binding affinity to recombinant human KOR transiently expressed in CHOK1 cells measured after 20 mins by TIRF microscopic analysis; type: cell-based
# In short: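 Saturation binding on CHO-K1 cells transiently expressing human KOR (24 h post-transfection): 20 min incubation at 37 °C with each ligand concentration in complete medium, one wash in HEPES buffer pH 7.3, TIRF imaging. Mean whole-cell intensity (>30 cells per concentration), normalized to highest concentration, fitted by nonlinear regression for Kd; three replicates.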
# [9] = target: T1, Kappa-type opioid receptor; test: Binding affinity to recombinant human KOR expressed in CHOK1 cells assessed as compound-coupled receptor mobility by measuring distribution in immobile phase at 100 nM measured after 20 mins by TIRF-SMM based TA-MSD analysis; type: cell-based
# In short: (§2)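 Wild-type human KOR transiently transfected into CHO-K1 cells (Lipofectamine 2000); labelled 4 h post-transfection with probe at 100 nM for 20 min, washed in HEPES imaging buffer pH 7.3 and imaged by TIRF at 20 °C. Trajectories from automated particle tracking; time-averaged MSD of individual trajectories fitted to obtain diffusion coefficient and assign motion class.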
# [10] = target: T1, Kappa-type opioid receptor; test: Binding affinity to recombinant human KOR expressed in CHOK1 cells assessed as compound-coupled receptor mobility by measuring distribution in sub-diffusion phase at 100 nM measured after 20 mins by TIRF-SMM based TA-MSD analysis; type: cell-based; in short: as §2
# [11] = target: T1, Kappa-type opioid receptor; test: Binding affinity to recombinant human KOR expressed in CHOK1 cells assessed as compound-coupled receptor mobility by measuring distribution in normal diffusion phase at 100 nM measured after 20 mins by TIRF-SMM based TA-MSD analysis; type: cell-based; in short: as §2
# [12] = target: T1, Kappa-type opioid receptor; test: Binding affinity to recombinant human KOR expressed in CHOK1 cells assessed as compound-coupled receptor mobility by measuring distribution in super diffusion phase at 100 nM measured after 20 mins by TIRF-SMM based TA-MSD analysis; type: cell-based; in short: as §2
# [13] = target: T1, Kappa-type opioid receptor; test: Binding affinity to recombinant human KOR expressed in CHOK1 cells assessed as time of KOR colocalization in cell surface at 100 nM by single molecule microscopic analysis; type: cell-based
# In short: (§3)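 Human KOR transiently expressed in CHO-K1 cells, labelled 4 h post-transfection with Cy5 probe (10 nM) and Cy3 probe (100 nM), rapid wash, TIRF single-molecule imaging at 20 °C in HEPES buffer pH 7.3. Particles tracked automatically; observed co-localization durations deconvolved (Lucy-Richardson) against a CD86-SNAP (SiR-labelled) non-interacting control.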
# [14] = target: T1, Kappa-type opioid receptor; test: Binding affinity to recombinant human KOR expressed in CHOK1 cells assessed as time of KOR colocalization in cell surface at 10 nM by single molecule microscopic analysis; type: cell-based; in short: as §3
# Mu-type opioid receptor, sequence (P35372 whole entry): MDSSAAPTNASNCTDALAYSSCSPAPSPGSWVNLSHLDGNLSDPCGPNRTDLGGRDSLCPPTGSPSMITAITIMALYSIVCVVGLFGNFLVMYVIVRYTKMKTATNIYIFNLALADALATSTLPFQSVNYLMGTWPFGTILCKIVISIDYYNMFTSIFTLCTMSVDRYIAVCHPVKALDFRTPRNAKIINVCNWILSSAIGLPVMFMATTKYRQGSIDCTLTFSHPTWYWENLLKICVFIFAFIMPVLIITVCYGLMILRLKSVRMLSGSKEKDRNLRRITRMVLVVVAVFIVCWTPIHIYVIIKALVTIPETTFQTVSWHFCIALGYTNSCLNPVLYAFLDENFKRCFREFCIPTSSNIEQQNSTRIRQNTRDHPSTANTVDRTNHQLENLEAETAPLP
# Delta-type opioid receptor, sequence (P41143 whole entry): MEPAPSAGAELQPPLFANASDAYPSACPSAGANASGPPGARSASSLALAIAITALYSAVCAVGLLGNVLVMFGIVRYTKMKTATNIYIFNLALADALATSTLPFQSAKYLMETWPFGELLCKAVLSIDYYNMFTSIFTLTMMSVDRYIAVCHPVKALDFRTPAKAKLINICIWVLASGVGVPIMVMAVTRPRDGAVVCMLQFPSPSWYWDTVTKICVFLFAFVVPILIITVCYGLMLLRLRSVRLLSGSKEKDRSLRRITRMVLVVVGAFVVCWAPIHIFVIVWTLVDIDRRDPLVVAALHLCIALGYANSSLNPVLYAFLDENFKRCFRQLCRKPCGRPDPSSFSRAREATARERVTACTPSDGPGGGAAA
# T1 sequence (P41145 whole entry): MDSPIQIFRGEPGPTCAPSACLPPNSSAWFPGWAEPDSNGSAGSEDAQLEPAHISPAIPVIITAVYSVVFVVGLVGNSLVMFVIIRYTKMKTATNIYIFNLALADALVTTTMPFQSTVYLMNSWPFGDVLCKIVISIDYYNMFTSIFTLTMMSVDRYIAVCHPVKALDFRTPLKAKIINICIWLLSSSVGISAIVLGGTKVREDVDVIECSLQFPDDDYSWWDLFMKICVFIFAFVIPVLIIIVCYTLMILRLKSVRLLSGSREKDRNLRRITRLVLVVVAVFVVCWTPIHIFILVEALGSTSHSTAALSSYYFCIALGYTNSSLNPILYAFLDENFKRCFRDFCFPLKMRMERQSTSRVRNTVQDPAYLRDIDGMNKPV
SMILES,Ki [1] [µM],Ki [2] [µM],Ki (Mu-type opioid receptor) [µM],Ratio Ki (Homo sapiens [3]),Ratio Ki (Homo sapiens [4]),Activity [5] [%],Activity [6],Activity [7],Kd [8] [µM],Activity [9] [%],Activity [10] [%],Activity [11] [%],Activity [12] [%],TIME [13] [h],TIME [14] [h]
CN1/C(=C/C=C/C=C/C2=[N+](CCCCCC(=O)NCC(=O)NCC(=O)NCCCNC(=N)Nc3ccc4[nH]c5c(c4c3)C[C@@]3(O)[C@H]4Cc6ccc(O)c7c6[C@@]3(CCN4CC3CC3)[C@H]5O7)c3ccc(S(=O)(=O)[O-])cc3C2(C)C)C(C)(C)c2cc(S(=O)(=O)O)ccc21,0.0011,0.106,0.1,100,91,> 90,inactive,inactive,–,–,–,–,–,–,–
CN1/C(=C/C=C/C=C/C2=[N+](CCCCCC(=O)NCC(=O)NCC(=O)NCC(=O)NCC(=O)NCCCNC(=N)Nc3ccc4[nH]c5c(c4c3)C[C@@]3(O)[C@H]4Cc6ccc(O)c7c6[C@@]3(CCN4CC3CC3)[C@H]5O7)c3ccc(S(=O)(=O)[O-])cc3C2(C)C)C(C)(C)c2cc(S(=O)(=O)O)ccc21,0.0018,0.193,0.133,107,74,> 90,inactive,inactive,0.0048,–,–,–,–,–,–
CN1/C(=C/C=C/C2=[N+](CCCCCC(=O)NCCCNC(=N)Nc3ccc4[nH]c5c(c4c3)C[C@@]3(O)[C@H]4Cc6ccc(O)c7c6[C@@]3(CCN4CC3CC3)[C@H]5O7)c3ccc(S(=O)(=O)[O-])cc3C2(C)C)C(C)(C)c2cc(S(=O)(=O)O)ccc21,0.0086,0.031,0.38,4,44,–,Active,inactive,0.0188,16,25,51,8,< 2.78e-05,–
CN1/C(=C/C=C/C=C/C2=[N+](CCCCCC(=O)NCCCNC(=N)Nc3ccc4[nH]c5c(c4c3)C[C@@]3(O)[C@H]4Cc6ccc(O)c7c6[C@@]3(CCN4CC3CC3)[C@H]5O7)c3ccc(S(=O)(=O)[O-])cc3C2(C)C)C(C)(C)c2cc(S(=O)(=O)O)ccc21,0.0014,0.039,0.04,28,29,> 90,Active,inactive,0.0095,–,–,–,–,–,< 2.78e-05
CN1/C(=C/C=C/C2=[N+](CCCCCC(=O)NCC(=O)NCC(=O)NCC(=O)NCC(=O)NCCCNC(=N)Nc3ccc4[nH]c5c(c4c3)C[C@@]3(O)[C@H]4Cc6ccc(O)c7c6[C@@]3(CCN4CC3CC3)[C@H]5O7)c3ccc(S(=O)(=O)[O-])cc3C2(C)C)C(C)(C)c2cc(S(=O)(=O)O)ccc21,0.0032,0.28,0.11,88,34,–,inactive,inactive,–,–,–,–,–,–,–
